The record followed here is ChEMBL document CHEMBL1155352, “Antiparasitic activities of novel, orally available fumagillin analogs” (Bioorg Med Chem Lett, 2009).

Molecules are shown by their SMILES. Values after ≈ are worked out from the molar mass of the structure shown. Active and inactive are the calls of the source. No cut-off for these calls is given here.

In one assay the test system is Entamoeba histolytica. As to the kind of experiment: Antiparasitic activity against Entamoeba histolytica HMI:IMSS trophozoites after 60 hrs. It counts as functional, organism-based, HM-1:IMSS.
Assay [1] deals with Plasmodium falciparum. As to the kind of experiment: Antiparasitic activity against Plasmodium falciparum W2 infected in human erythrocytes after 72 hrs by FACS. It counts as functional, organism-based.
Another assay has as its system Trypanosoma brucei. As to the kind of experiment: Antiparasitic activity against Trypanosoma brucei 427 after 48 hrs. It counts as functional, organism-based.
The target in assay [2] is Methionine aminopeptidase 2 (Homo sapiens) (UniProt P50579). As to the kind of experiment: Inhibition of human MetAP2 assessed as residual activity at 800 nM after 8 hrs by Met-AMC based fluorescence assay. A digest of the protocol: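 Human MetAP2 (80 nM) preincubated with compound at 800 nM for 8 h; remaining free enzyme activity then read by Met-AMC fluorescence and reported as residual activity.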

The test system of another assay is Leishmania donovani. As to the kind of experiment: Antiparasitic activity against Leishmania donovani at <100 ug/mL. It counts as functional, organism-based.
In assay [3] the test system is Plasmodium falciparum. As to the kind of experiment: Antiparasitic activity against Plasmodium falciparum D2 infected in human erythrocytes after 72 hrs by FACS. The format is functional, organism-based.
The next assay deals with Plasmodium berghei. As to the kind of experiment: Antiparasitic activity against Plasmodium berghei infected Swiss Webster mice (Mus musculus) assessed as protection against parasite infection at 25 mg/kg, subcutaneously administered every 12 hrs for 4 days measured after 12 days. It counts as functional, organism-based. Set-up: dose 25 mg/kg. A digest of the protocol:
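P. berghei-infected mice, infected on Day 1, dosed subcutaneously with 25 mg/kg every 12 h; PBS-dosed controls. Survival followed over days post infection; each data point mean of triplicates.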

[4] abbreviates: Entamoeba histolytica, HM-1:IMSS, 60 h, read-out: IC50.
Where [5] appears, read: Plasmodium falciparum, W2, 72 h, read-out: IC50.
Setting [6] is: Trypanosoma brucei, 427, 48 h, read-out: IC50.
[7] abbreviates: Plasmodium falciparum, D2, 72 h, read-out: IC50.

Sequence of Methionine aminopeptidase 2 (Homo sapiens) (P50579 2-478 limits assumed): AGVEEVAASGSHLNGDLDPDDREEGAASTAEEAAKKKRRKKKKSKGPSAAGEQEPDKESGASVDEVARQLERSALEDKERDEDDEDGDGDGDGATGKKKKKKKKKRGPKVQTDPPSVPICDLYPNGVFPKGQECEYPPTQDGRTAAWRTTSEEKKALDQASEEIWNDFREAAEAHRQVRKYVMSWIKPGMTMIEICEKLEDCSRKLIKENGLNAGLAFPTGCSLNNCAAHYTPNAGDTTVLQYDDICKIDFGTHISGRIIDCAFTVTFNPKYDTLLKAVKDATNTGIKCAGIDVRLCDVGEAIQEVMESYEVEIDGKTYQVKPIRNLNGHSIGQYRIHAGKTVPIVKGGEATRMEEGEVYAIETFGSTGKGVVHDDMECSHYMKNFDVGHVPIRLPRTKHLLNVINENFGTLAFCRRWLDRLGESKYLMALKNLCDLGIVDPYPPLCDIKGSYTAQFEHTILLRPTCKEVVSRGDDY

As for `CO[C@@H]1[C@H](OC(=O)N2CCC(C(=O)O)CC2)CC[C@]2(CO2)[C@H]1[C@@]1(C)O[C@@H]1CC=C(C)C`, the IC50 in the assay on Entamoeba histolytica (setting [4]) was 0.087 µg/mL (≈ 0.199 µM); in the assay on Plasmodium falciparum [1] (setting [5]) it was 0.0367 µg/mL (≈ 0.0839 µM); in the assay with Trypanosoma brucei (BLD = below limit of detection), “BLD”. Further, the Activity in assay [2] came to 8%. For the same compound, the outcome in the assay on Leishmania donovani was inactive.
Take `CO[C@@H]1[C@H](OC(=O)N[C@@H](C(=O)NCCC2CCCN2C)C(C)C)CC[C@]2(CO2)[C@H]1[C@@]1(C)O[C@@H]1CC=C(C)C` (some centres not stated): the results for the IC50 in the assay on Entamoeba histolytica (setting [4]), in the assay with Trypanosoma brucei (setting [6]) and in the assay with Plasmodium falciparum [3] (setting [7]) were 1.39 µg/mL (≈ 2.59 µM), 19 µg/mL (≈ 35.5 µM) and 0.0347 µg/mL (≈ 0.0648 µM), respectively. In assay [2], the Activity was 5%. Also, the outcome in the assay on Leishmania donovani was inactive. Also, the outcome in the assay on Plasmodium berghei was Active.
`CO[C@@H]1[C@H](OC(=O)N[C@@H](C(=O)Nc2cccc(C(=O)O)c2)C(C)C)CC[C@]2(CO2)[C@H]1[C@@]1(C)O[C@@H]1CC=C(C)C`: the IC50 amounted to 0.497 µg/mL (≈ 0.913 µM) with Entamoeba histolytica (setting [4]), 14 µg/mL (≈ 25.7 µM) with Trypanosoma brucei (setting [6]) and 0.136 µg/mL (≈ 0.25 µM) in the assay with Plasmodium falciparum [3] (setting [7]). In addition, the Activity in assay [2] is 4%. In addition, the result in the assay on Leishmania donovani was inactive.
With `CO[C@@H]1[C@H](OC(=O)NN2CCOCC2)CC[C@]2(CO2)[C@H]1[C@@]1(C)O[C@@H]1CC=C(C)C`, the half-inhibitory concentration (IC50) in the assay on Entamoeba histolytica (setting [4]) was determined as 0.01 µg/mL (≈ 0.0244 µM); in the assay on Plasmodium falciparum [1] (setting [5]), 0.00774 µg/mL (≈ 0.0189 µM); with Trypanosoma brucei (setting [6]), 28 µg/mL (≈ 68.2 µM). The Activity in assay [2] is 6%. The outcome in the assay with Leishmania donovani was inactive.
Consider `CO[C@@H]1[C@H](OC(=O)NC(=O)CCl)CC[C@]2(CO2)[C@H]1[C@@]1(C)O[C@@H]1CC=C(C)C` [O-CHLOROACETYLCARBAMOYLFUMAGILLOL], for which the IC50 was 0.026 µg/mL (≈ 0.0647 µM) in the assay on Entamoeba histolytica (setting [4]), 0.0123 µg/mL (≈ 0.0306 µM) in the assay with Plasmodium falciparum [1] (setting [5]) and 2.8 µg/mL (≈ 6.97 µM) in the assay with Trypanosoma brucei (setting [6]).
Consider `CO[C@@H]1[C@H](OC(=O)N[C@@H](C(=O)NCCCN(C)C)C(C)C)CC[C@]2(CO2)[C@H]1[C@@]1(C)O[C@@H]1CC=C(C)C`, for which the concentration for half-maximal inhibition (IC50) in the assay with Entamoeba histolytica (setting [4]) is 2.28 µg/mL (≈ 4.47 µM); in the assay on Trypanosoma brucei (setting [6]) it was 25 µg/mL (≈ 49 µM); with Plasmodium falciparum [3] (setting [7]) it was 0.0263 µg/mL (≈ 0.0516 µM). For the same compound, the result in the assay with Leishmania donovani was inactive.
For `CO[C@@H]1[C@H](OC(=O)N[C@@H](C(=O)NN2CCCCC2)C(C)C)CC[C@]2(CO2)[C@H]1[C@@]1(C)O[C@@H]1CC=C(C)C`, the concentration for half-maximal inhibition (IC50) amounted to 0.0643 µg/mL (≈ 0.127 µM) with Entamoeba histolytica (setting [4]), 55 µg/mL (≈ 108 µM) with Trypanosoma brucei (setting [6]) and 0.0288 µg/mL (≈ 0.0567 µM) with Plasmodium falciparum [3] (setting [7]). Besides, the result in the assay on Leishmania donovani was inactive.
Take `CO[C@@H]1[C@H](OC(=O)NCc2ccc(C(=O)O)cc2)CC[C@]2(CO2)[C@H]1[C@@]1(C)O[C@@H]1CC=C(C)C`: the results for the 50% inhibitory concentration (IC50) with Entamoeba histolytica (setting [4]), in the assay on Plasmodium falciparum [1] (setting [5]) and in the assay on Trypanosoma brucei (setting [6]) were 0.01 µg/mL (≈ 0.0218 µM), 0.0205 µg/mL (≈ 0.0446 µM) and 42 µg/mL (≈ 91.4 µM), respectively. The Activity in assay [2] was 3%. In the assay with Leishmania donovani, the result was Active.
As to `CO[C@@H]1[C@H](OC(=O)NC(C)(C)C(=O)N2CCN(Cc3ccccc3)CC2)CC[C@]2(CO2)[C@H]1[C@@]1(C)O[C@@H]1CC=C(C)C`, the IC50 in the assay with Entamoeba histolytica (setting [4]) is 2.54 µg/mL (≈ 4.46 µM); with Trypanosoma brucei (BLD = below limit of detection), “BLD”; in the assay with Plasmodium falciparum [3] (BLD = below limit of detection), “BLD”. The result in the assay on Leishmania donovani was inactive.
Consider `CO[C@@H]1[C@H](OC(=O)/C=C/C=C/C=C/C=C/C(=O)O)CC[C@]2(CO2)[C@H]1[C@@]1(C)O[C@@H]1CC=C(C)C` [FUMAGILLIN], for which the IC50 in the assay on Entamoeba histolytica (setting [4]) came to 0.005 µg/mL (≈ 0.0109 µM); with Plasmodium falciparum [1] (setting [5]) it was 0.0996 µg/mL (≈ 0.217 µM); in the assay on Trypanosoma brucei (setting [6]) it was 26 µg/mL (≈ 56.7 µM).
Regarding `CO[C@@H]1[C@H](OC(=O)N[C@H]2CN3CCC2CC3)CC[C@]2(CO2)[C@H]1[C@@]1(C)O[C@@H]1CC=C(C)C`, the half-maximal inhibitory concentration (IC50) with Entamoeba histolytica (setting [4]) was determined as 1.26 µg/mL (≈ 2.9 µM); with Plasmodium falciparum [1] (setting [5]) it was 0.0394 µg/mL (≈ 0.0907 µM). Further, the result in the assay with Leishmania donovani was inactive.
As for `CO[C@@H]1[C@H](OC(=O)N[C@@H](C(N)=O)C(C)C)CC[C@]2(CO2)[C@H]1[C@@]1(C)O[C@@H]1CCC(C)(C)O`, the IC50 result in the assay with Entamoeba histolytica (BLD = below limit of detection), in the assay on Plasmodium falciparum [1] (BLD = below limit of detection) and in the assay on Trypanosoma brucei (BLD = below limit of detection) was “BLD” in each case. In assay [2], the Activity stood at 90%. Moreover, the result in the assay on Leishmania donovani was inactive.
